Assay results as given in ChEMBL document CHEMBL2406910, “Structures and potential antitumor activity of sesterterpenes from the marine sponge Hyrtios communis” (J Nat Prod, 2013).

Key:
T47D = assay: Antiproliferative activity against human T47D cells after 48 hrs by SRB assay; type: functional, cell-based
Procedure, shortened: (§1)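 Human breast tumor T47D and MDA-MB-231 cells (ATCC) were treated with compounds for 48 h, and proliferation/viability was measured. […] Cycloheximide and rotenone served as positive controls.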

[1] = Inhibition of hypoxia-induced HIF-1 activation in human T47D cells by luciferase reporter gene assay; type: cell-based
Procedure, shortened: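 T47D cells carrying the reporter were incubated under hypoxia (1% O2) for 16 h while exposed to a range of compound concentrations. […] Cycloheximide and rotenone served as positive controls.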

MDA-MB-231 = assay: Antiproliferative activity against human MDA-MB-231 cells after 48 hrs by SRB assay; type: functional, cell-based; details: MDA-MB-231, 48 h; procedure, shortened: as §1

| IC50 (T47D) | IC50 [1] | IC50 (MDA-MB-231) | SMILES |
| --- | --- | --- | --- |
| > 10 µM | 6.2 µM | > 10 µM | CC1=C(CC/C(C)=C/CC/C(C)=C/CCC2=CC(=O)OC2O)C(C)(C)C(=O)CC1 (configuration not stated) |
| > 10 µM | – | > 10 µM | CC1=C(CC/C(C)=C/CC/C(C)=C/CCC2=CC(=O)OC2O)C(C)(C)CCC1=O (configuration not stated) [ACANTHOLIDE B] |
| > 10 µM | – | > 10 µM | CC1=C(CC/C(C)=C/CC/C(C)=C/CCC2=CC(=O)OC2O)C(C)(C)CCC1O (configuration not stated) |

More lines, now with the values behind:

| SMILES | IC50 (T47D) | IC50 [1] | IC50 (MDA-MB-231) |
| --- | --- | --- | --- |
| C=C(CCC1=C(C)CCCC1(C)C)C(O)CC/C(C)=C/CCC1=CC(=O)OC1O (configuration not stated) | > 10 µM | 7.1 µM | > 10 µM |
| CC1=C(CCC(C)(O)/C=C/C/C(C)=C/CCC2=CC(=O)OC2O)C(C)(C)CCC1 (configuration not stated) | > 10 µM | – | > 10 µM |
| CC1=C(CC/C(C)=C/CC/C(C)=C/C[C@@H](O)C2=CC(=O)OC2)C(C)(C)C(=O)CC1 | > 10 µM | 3.2 µM | > 10 µM |
| CC(=O)CCCC(C)(C)C(=O)CC/C(C)=C/CC/C(C)=C/CCC1=CC(=O)OC1O (configuration not stated) | > 10 µM | – | > 10 µM |
| CC1=C(CC/C(C)=C/CC/C(C)=C/CCC2=CC(=O)OC2O)C(C)(C)CCC1 (configuration not stated) [LUFFARIELLOLIDE] | 5.1 µM | 3.6 µM | 4.5 µM |
| C=C1CCCC(C)(C)C1(O)CC/C(C)=C/CC/C(C)=C/CCC1=CC(=O)OC1O (configuration not stated) | > 10 µM | – | > 10 µM |
| CC1=C(CC/C(C)=C/CC/C(C)=C/C[C@@H](O)C2=CC(=O)OC2)C(C)(C)CCC1 | > 10 µM | – | > 10 µM |
| CC(=O)O[C@H](C/C=C(\C)CC/C=C(\C)CCC1=C(C)CCC(=O)C1(C)C)C1=CC(=O)OC1 | > 10 µM | 3.5 µM | > 10 µM |
